Screening results deposited in PubChem by several laboratories.
HSP90 inh – inhibitors of HSP90 luciferase refolding in rabbit reticulocyte lysate; inhibition, % at 5.6 µM; hit rate 0.91% among 290,000; AID 1789; luciferase refolding luminescence, 3 h;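 active means inhibition above the screen-wide mean plus 3 SD, computed separately per campaign, cut at about 16% in these data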;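 further: inhibitors lower the luminescence because luciferase stays unfolded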
Lipid droplet – modulators of hepatic lipid droplet formation. AML12 mouse hepatocytes, oleate lipid droplets, BODIPY imaging. inhibition, % at 6.5 µM. hit rate 0.4% among 240,000;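 active means lipid droplet intensity inhibited by at least 50%, with more than 500 cells counted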
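Material – mouse AML12 hepatocyte cell line, fixed after treatment · Compound dosing – one dose, 6.5 µM compound · Times – compound with oleate, overnight · Measured by – Image-based BODIPY and DAPI two-channel analysis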
NS3 helicase inh – HCV NS3 helicase inhibition | NS3 helicase DNA unwinding, Cy5 molecular beacon fluorescence | inhibition, % at 10.9 µM | hit rate 0.56% among 290,000 | AID 1800;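 active means inhibition above the mean of all tested compounds plus 3 SD, set per campaign, cut at about 35% in these data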
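System: Hepatitis C virus NS3 helicase domain fragment enzyme | Reagent: Annealed dual-labelled DNA beacon duplex, ATP-started | Compound dosing: 10.9 µM single point, 0.8% DMSO | Incubation: 1 h reaction at 25 °C, ATP-initiated | Technique: Cy5 fluorescence | Evaluation: Percent inhibition from t60/t0 fluorescence ratio | Benchmarks: Low DMSO, high thioflavine S at 110 µM | Replication: Singlicate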
HSF-1 act – increases HSF-1 driven luciferase reporter signal. NIH3T3-HGL HSF-1 luciferase reporter, MG132, 8 h; 100% = twice DMSO control signal. hit rate 1.7% among 300,000. activation, % at 9 µM;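 active means mean replicate activation of at least 50% with a set share of replicates each reaching 50%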
HSF1 inhib – HSF1 inhibition | hit rate 0.77% among 300,000 | activity change, negative = inhibition, % at 7.5 µM (by protocol) | AID 2098 | NIH3T3-HGL HSE-luciferase, MG132-induced, luminescence 8 h; hits give low values;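 active means more than half of replicate wells show activity change below -50%, luminescence cut by over half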;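 further: luciferase reports HSF-1 transcriptional activity via heat shock element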
Each line names hits and unclear results; the compound was inactive in the other large screens. This is a sample that favours compounds with a hit; in the whole collection about 3.8% have one here.

Cc1ccc(Sc2ccc(NC(=O)CCl)cc2)cc1C	none
O=C(CSc1nnnn1-c1cccc(O)c1)NC1CC1	none
Nc1cc[n+](CC(=O)Nc2ccccc2)cc1	HSF-1 act 56.5
COC(=O)c1ccc(NC(=O)c2ccccc2C(=O)Nc2ccc(C(=O)OC)cc2)cc1	none (no result: HSP90 inh, Lipid droplet, NS3 helicase inh)
O=c1[nH]c(CSc2ncc(C(F)(F)F)cc2Cl)nc2ccccc12	HSF-1 act 63
O=C(NC1CCCN(Cc2ccc(Cl)cc2)C1)c1c(F)cccc1F (stereo not drawn)	none
CC(=O)Oc1ccc(N(C(C)=O)S(=O)(=O)c2ccc(C)cc2C)c2ccccc12	none
COC(=O)c1ccc(CNC(=O)COC(=O)COc2ccc(OC)cc2)cc1	HSF1 inhib -68
O=C(NCC(c1ccc(F)cc1)N1CCOCC1)c1ccco1 (stereo not drawn)	none (no result: HSP90 inh, Lipid droplet, NS3 helicase inh)
CC(C)c1ccc(OCC(=O)NCc2n[nH]c(=O)c3ccccc23)cc1	none (no result: HSP90 inh, Lipid droplet, NS3 helicase inh)
CS(=O)(=O)c1ccc2nc(NC(=O)Nc3cccc(Cl)c3)sc2c1	HSF-1 act 98.6 (no result: Lipid droplet)
CN(C)C(=S)Nc1nc2ccccc2s1	HSF-1 act 83
CCSc1ncc(Cl)c(C(=O)Nc2ccccc2C)n1	HSF-1 act 55
Cc1ccc(NC(=S)NCCN2CCOCC2)cc1F	none
COc1cc(OC)c(C(=O)O/N=C(\N)c2ccccc2)cc1OC	none
CCN1C(=O)c2cccc3c(S(=O)(=O)Nc4ccccc4)ccc1c23	HSF-1 act 59 (no result: Lipid droplet)
O=C(CN1C(=O)NC2(CCCC2)C1=O)Nc1ccc(C(F)(F)F)cc1	none (no result: Lipid droplet)
O=S(=O)(Cc1ccccc1Cl)NCc1ccccc1	none
CCOC(=O)Nc1ccc2c(c1)N(C(=O)CN1CCN(C)CC1)c1ccccc1CC2	none
CN(c1ccccc1)c1ncccn1	HSF1 inhib -89 (no result: HSP90 inh, Lipid droplet, NS3 helicase inh)
Cc1cc(C)n(-c2nc3ccccc3s2)n1	HSF1 inhib -84.2
N#C/C(=C\c1ccc(N2CCOCC2)o1)c1ccccc1	none (no result: Lipid droplet)
Cc1ccsc1/C=C/C1=NCCCN1C	HSF1 inhib -61
CCOC(=O)CN1C=C(c2ccc3ccccc3n2)C(C[N+](=O)[O-])c2ccccc21 (stereo not drawn)	HSF-1 act 94
O=C(Nc1ccc(N=Nc2ccccc2)cc1)c1ccccc1Cl	HSF-1 act 72
CCOC(=O)N1CCN(C(=O)c2cc(-c3ccc(OCC)cc3)nc3ccccc23)CC1	HSF-1 act 79 (no result: Lipid droplet)
COc1cccc(C(=O)NCCS(=O)(=O)N(C)Cc2ccccc2)c1	none (no result: HSP90 inh, Lipid droplet, NS3 helicase inh)
O=[N+]([O-])c1cccnc1NCCc1c[nH]c2ccccc12	HSF-1 act 54.3
COc1ccc(-n2nc(C(=O)NCC(=O)N3CCOCC3)c3ccccc3c2=O)cc1Cl	HSF-1 act 56
C=CCOc1ccn(C)c(=O)n1	HSF1 inhib -55
O=C(O)Cc1sc(Nc2ccccc2)nc1-c1ccc(Cl)cc1	none
CCc1ccccc1NC(=O)Nc1cc(F)ccc1F	none
Clc1ccc2nc(N3CCCCC3)[nH]c2c1	none
CCc1nnc(NC(=O)c2cccc(S(=O)(=O)N3CCCCC3)c2)s1	HSF1 inhib -56
O=C(CSc1nnc(CNc2ccc(F)cc2)n1CC1CCCO1)N1CCOCC1 (stereo not drawn)	none
O=C(CSc1nnc(-c2cccs2)o1)N1CCCc2ccccc21	HSF-1 act 68 (no result: Lipid droplet)
COC(=O)c1sc(NC(=O)COc2ccccc2C)nc1C	HSF-1 act 57
COC(=O)c1sc(NC(=O)COc2c(C)cccc2C)nc1C	none
Cn1c(=O)cc(OCCCC(=O)NC2CCCC2)c2ccccc21	HSF-1 act 56 (no result: Lipid droplet)
CCC(C)C(NS(=O)(=O)c1ccc(C)cc1)C(=O)O (stereo not drawn)	none
Cc1c(Cl)cccc1NC(=S)NNS(=O)(=O)c1ccc([N+](=O)[O-])cc1	none
CCOC(=O)c1c(NC(C)=O)sc2c(OC)c(Br)ccc12	none
O=C(Oc1ccc(/C=N/Nc2ccccc2)cc1)c1ccccc1	none (no result: Lipid droplet)
CCOc1cc(CNc2ccc(N3CCOCC3)cc2)cc(Br)c1OCC	none
CN(c1ccccc1)S(=O)(=O)c1ccc(NC(=O)c2nc(S(C)(=O)=O)ncc2Cl)cc1	none
Cc1ccc(C2=NOC(=O)/C2=C\C=C\c2ccccc2)cc1	HSF-1 act 133
COc1ccc(/C(C)=N/NC(=S)NCc2ccco2)cc1	HSF-1 act 73
O=C(NC(c1cccnc1)C(F)(F)F)c1cc(COc2ccc3c(c2)CCCC3)on1 (stereo not drawn)	none
Cc1ccc(C(=O)Nc2nnc(C3CCCCC3)s2)o1	HSF-1 act 68
CCOc1cc(CNc2ccc3c(c2)OCCO3)cc(Br)c1OCC	HSP90 inh 16.3, HSF1 inhib -82.0 (no result: Lipid droplet)
CCSC1(SCC)N=C(N)C2(C#N)C(c3ccc(OC)c(OC)c3OC)C12C#N (stereo not drawn)	HSF-1 act 198 (no result: HSP90 inh, NS3 helicase inh)
O=C(COC(=O)CCc1c[nH]c2ccccc12)NCc1ccc(Cl)cc1	none
COc1cc(C2C(C#N)=C(N)N(N(C)C)C3=C2C(=O)CC(C)(C)C3)ccc1O (stereo not drawn)	HSF1 inhib -75.8
C/C(N)=C(/C#N)C(=O)CSc1nc2cc(Cl)ccc2s1	HSF-1 act 75.7
Fc1ccc(CN2CCN(c3ncnc4scc(-c5ccccc5)c34)CC2)cc1	HSF-1 act 84
O=C(CSc1ccccc1)Nc1ccc(-c2nc3ccccc3[nH]2)cc1	none
Cc1ccc2cc(/C=N/Nc3nc4ccccc4[nH]3)c(Cl)nc2c1	none
O=C(CCN1CCc2ccccc2CC1)c1ccc2c(c1)OCCO2	HSF-1 act 82 (no result: Lipid droplet)
COc1ccccc1Oc1nc([N+](=O)[O-])nn1CC(N)=O	none
CC(=O)Nc1cc[n+](C(C)C(=O)c2ccc(Br)cc2)cc1 (stereo not drawn)	none
CCC1COCCS(=O)(=O)N1Cc1ccccc1C (stereo not drawn)	HSF1 inhib -61
O=S(=O)(NCc1ccccc1Cl)c1ccc(-n2cnnn2)cc1	none
CNC(=S)NNC(=O)COc1cccc(C)c1C	none
Cc1ccc(NC(=O)c2ccccc2N(C)S(=O)(=O)c2ccccc2)c(C)c1	HSF-1 act 64.8
